# Laboratory results taken from ChEMBL document CHEMBL4334471, “Discovery of 1,8-disubstituted-[1,2,3]triazolo[4,5-c]quinoline derivatives as a new class of Hippo signaling pathway inhibitors” (Bioorg Med Chem Lett, 2019).
# Columns and labels:
# [1] = molecular target: cAMP-dependent protein kinase catalytic subunit PRKX (Homo sapiens) (UniProt P51817); experiment: Inhibition of recombinant human full length PrKX assessed as residual activity at 10 uM using RRRLSFAEPG as substrate incubated for 40 mins in presence of [gamma33P]ATP by scintillation counting based radiometry assay relative to control
# [2] = tested on: Ribosomal protein S6 kinase beta-1 (Homo sapiens), P23443 [T412E]; experiment: Inhibition of recombinant human p70S6K T412E mutant (1 to 421 residues) assessed as residual activity at 10 uM using KKRNRTLTV as substrate measured after 40 mins in presence of [gamma33P]ATP by scintillation counting based radiometry assay relative to control
# [3] = molecular target: Mitogen-activated protein kinase kinase kinase 20 (Homo sapiens) (UniProt Q9NYL2); experiment: Inhibition of recombinant full-length human ZAK assessed as residual activity at 10 uM using MBP as substrate incubated for 40 mins in presence of [gamma33P]ATP by scintillation counting based radiometry assay relative to control
# [4] = molecular target: Cyclin-dependent kinase 5/CDK5 activator 1 (Homo sapiens) (UniProt Q00535+Q15078); experiment: Inhibition of recombinant full length human CDK5/p25 assessed as residual activity at 10 uM using histone H1 as substrate incubated for 40 mins in presence of [gamma-33ATP] by scintillation counting based radiometry assay relative to control; type: protein-complex assay
# [5] = molecular target: Protein kinase C zeta type (Homo sapiens) (UniProt Q05513); experiment: Inhibition of recombinant human PKCzeta (2 to end residues) assessed as residual activity at 10 uM using ERMRPRKRQGSVRRRV as substrate incubated for 40 mins in presence of [gamma33P]ATP by scintillation counting based radiometry assay relative to control
# [6] = molecular target: Serine/threonine-protein kinase 4 (Homo sapiens, UniProt Q13043); experiment: Inhibition of recombinant full-length human MST1 assessed as residual activity using KKSRGDYMTMQIG as substrate measured after 40 mins in presence of [gamma33P]ATP by scintillation counting based radiometry assay
# In short: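 Outsourced kinase profiling of MST1 by a commercial service (Eurofins); activity reported as mean ± SEM of 2 replicates.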
# [7] = tested on: Proto-oncogene tyrosine-protein kinase receptor Ret (Homo sapiens), P07949 [V804L]; experiment: Inhibition of recombinant human Ret V804L mutant (658 to end residues) assessed as residual activity at 10 uM using KKKSPGEYVNIEFG as substrate incubated for 40 mins in presence of [gamma33P]ATP by scintillation counting based radiometry assay relative to control
# [8] = molecular target: Interleukin-1 receptor-associated kinase 1 (Homo sapiens) (UniProt P51617); experiment: Inhibition of human IRAK1 (194 to end residues) assessed as residual activity at 10 uM using myelin basic protein as substrate after 40 mins by [gamma-33ATP] radiometric assay relative to control
# [9] = molecular target: Serine/threonine-protein kinase Nek3 (Homo sapiens) (UniProt P51956); experiment: Inhibition of recombinant full-length human NEK3 assessed as residual activity at 10 uM using myelin basic protein as substrate measured after 40 mins in presence of [gamma33P]ATP by scintillation counting based radiometry assay relative to control
# [10] = molecular target: MAP kinase-interacting serine/threonine-protein kinase 2 (Homo sapiens) (UniProt Q9HBH9); experiment: Inhibition of recombinant human MNK2 assessed as residual activity at 10 uM using myelin basic protein as substrate incubated for 40 mins in presence of [gamma-33ATP by scintillation counting based radiometry assay relative to control
# [11] = molecular target: SRSF protein kinase 3 (Homo sapiens) (UniProt Q9UPE1); experiment: Inhibition of recombinant full-length human MSSK1 assessed as residual activity at 10 uM using ERMRPRKRQGSVRRRV as substrate measured after 40 mins in presence of [gamma33P]ATP by scintillation counting based radiometry assay relative to control
# [12] = tested on: PI3-kinase p110-alpha/p85-alpha (Homo sapiens), P27986+P42336 [E545K]; experiment: Inhibition of recombinant full-length human PI3K p110/p85 E545K mutant assessed as residual activity at 10 uM using phosphatidylinositol-4, 5-bisphosphate as substrate incubated for 40 mins in presence of [gamma33P]ATP by scintillation counting based radiometry assay relative to control
# [13] = molecular target: Serine/threonine-protein kinase D3 (Homo sapiens) (UniProt O94806); experiment: Inhibition of recombinant full-length human PKD3 assessed as residual activity at 10 uM using KKLNRTLSVA as substrate incubated for 40 mins in presence of [gamma33P]ATP by scintillation counting based radiometry assay relative to control
# [14] = molecular target: Serine/threonine-protein kinase PLK1 (Homo sapiens) (UniProt P53350); experiment: Inhibition of recombinant full-length human Plk1 assessed as residual activity at 10 uM using casein as substrate incubated for 40 mins in presence of [gamma33P]ATP by scintillation counting based radiometry assay relative to control
# [15] = molecular target: Serine/threonine-protein kinase Nek2 (Homo sapiens) (UniProt P51955); experiment: Inhibition of recombinant full-length human NEK2 assessed as residual activity at 10 uM using myelin basic protein as substrate measured after 40 mins in presence of [gamma33P]ATP by scintillation counting based radiometry assay relative to control
# [16] = molecular target: Bone morphogenetic protein receptor type-2 (Homo sapiens) (UniProt Q13873); experiment: Inhibition of recombinant human BMPR2 (172 to 734 residues) assessed as residual activity at 10 uM using myelin basic protein as substrate incubated for 120 mins in presence of [gamma-33ATP] by scintillation counting based radiometry assay relative to control
# [17] = tested on: Tyrosine-protein kinase ABL1 (Homo sapiens), P00519 [T315I]; experiment: Inhibition of human ABL1 T315I mutant (27 to end residues) assessed as residual activity at 10 uM using EAIYAAPFAKKK as substrate incubated for 40 mins in presence of [gamma-33ATP] by scintillation counting based radiometry assay relative to control
# [18] = tested on: Tyrosine-protein kinase receptor UFO (Homo sapiens), P30530 [Q764R]; experiment: Inhibition of recombinant human Axl Q764R mutant (473 to end residues) assessed as residual activity at 10 uM using KKSRGDYMTMQIG as substrate incubated for 40 mins in presence of [gamma-33ATP] by scintillation counting based radiometry assay relative to control
# [19] = molecular target: Serine/threonine-protein kinase Chk2 (Homo sapiens) (UniProt O96017); experiment: Inhibition of recombinant human CHK2 (5 to end residues) assessed as residual activity at 10 uM using KKKVSRSGLYRSPSMPENLNRPR as substrate incubated for 40 mins in presence of [gamma-33ATP] by scintillation counting based radiometry assay relative to control
# [20] = molecular target: Tyrosine-protein kinase Lyn (Mus musculus) (UniProt P25911); experiment: Inhibition of recombinant full length mouse Lyn assessed as residual activity at 10 uM using poly(Glu, Tyr) 4:1 as substrate after 40 mins in presence of [gamma-33ATP] by scintillation counting based radiometry assay relative to control
# Sequence of Cyclin-dependent kinase 5/CDK5 activator 1 (Homo sapiens) (Q00535 whole entry): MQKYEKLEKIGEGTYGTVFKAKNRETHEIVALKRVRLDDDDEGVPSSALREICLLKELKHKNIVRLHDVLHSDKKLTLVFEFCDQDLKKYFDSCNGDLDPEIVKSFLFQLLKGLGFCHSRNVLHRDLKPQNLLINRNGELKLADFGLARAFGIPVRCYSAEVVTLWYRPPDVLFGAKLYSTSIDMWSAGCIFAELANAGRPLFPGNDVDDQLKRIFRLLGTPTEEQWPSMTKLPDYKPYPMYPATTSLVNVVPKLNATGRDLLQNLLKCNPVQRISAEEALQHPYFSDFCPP
# Sequence of Cyclin-dependent kinase 5/CDK5 activator 1 (Homo sapiens) (Q15078 99-307 partner limits assumed): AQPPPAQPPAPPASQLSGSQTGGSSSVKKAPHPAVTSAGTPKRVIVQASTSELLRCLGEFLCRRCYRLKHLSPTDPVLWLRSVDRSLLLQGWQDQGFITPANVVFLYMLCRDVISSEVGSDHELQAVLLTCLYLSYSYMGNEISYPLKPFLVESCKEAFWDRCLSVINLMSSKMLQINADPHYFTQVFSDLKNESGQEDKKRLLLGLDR
# Sequence of Bone morphogenetic protein receptor type-2 (Homo sapiens) (Q13873 whole entry, the tested form may be a part): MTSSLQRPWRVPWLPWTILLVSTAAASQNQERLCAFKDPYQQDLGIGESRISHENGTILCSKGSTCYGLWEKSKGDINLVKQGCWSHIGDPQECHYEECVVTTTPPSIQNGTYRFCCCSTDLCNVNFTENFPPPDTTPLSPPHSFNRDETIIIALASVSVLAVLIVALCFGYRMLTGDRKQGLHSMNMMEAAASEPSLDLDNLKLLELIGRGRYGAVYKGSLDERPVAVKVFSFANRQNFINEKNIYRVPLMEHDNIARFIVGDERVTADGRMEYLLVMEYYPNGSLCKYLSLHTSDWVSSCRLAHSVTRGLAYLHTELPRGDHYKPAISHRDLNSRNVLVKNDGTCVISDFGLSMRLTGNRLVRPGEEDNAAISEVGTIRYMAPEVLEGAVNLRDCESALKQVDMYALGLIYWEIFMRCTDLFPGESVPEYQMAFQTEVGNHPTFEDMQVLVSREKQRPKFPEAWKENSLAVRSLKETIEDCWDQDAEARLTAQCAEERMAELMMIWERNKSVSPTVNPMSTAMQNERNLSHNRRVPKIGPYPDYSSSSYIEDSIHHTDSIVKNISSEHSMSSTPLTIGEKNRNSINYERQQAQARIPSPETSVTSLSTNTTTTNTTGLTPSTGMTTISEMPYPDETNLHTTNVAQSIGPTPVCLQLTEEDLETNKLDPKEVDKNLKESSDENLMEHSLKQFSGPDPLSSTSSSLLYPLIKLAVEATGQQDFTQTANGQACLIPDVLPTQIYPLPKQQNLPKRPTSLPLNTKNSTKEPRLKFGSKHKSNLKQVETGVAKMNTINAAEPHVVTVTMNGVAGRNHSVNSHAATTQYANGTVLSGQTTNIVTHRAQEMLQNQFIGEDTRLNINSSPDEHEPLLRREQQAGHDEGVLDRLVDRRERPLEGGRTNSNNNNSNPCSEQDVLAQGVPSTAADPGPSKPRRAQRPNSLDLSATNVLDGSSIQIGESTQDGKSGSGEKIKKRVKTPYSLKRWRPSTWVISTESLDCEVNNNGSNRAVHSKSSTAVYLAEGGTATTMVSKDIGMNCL
# Sequence of Serine/threonine-protein kinase PLK1 (Homo sapiens) (P53350 whole entry): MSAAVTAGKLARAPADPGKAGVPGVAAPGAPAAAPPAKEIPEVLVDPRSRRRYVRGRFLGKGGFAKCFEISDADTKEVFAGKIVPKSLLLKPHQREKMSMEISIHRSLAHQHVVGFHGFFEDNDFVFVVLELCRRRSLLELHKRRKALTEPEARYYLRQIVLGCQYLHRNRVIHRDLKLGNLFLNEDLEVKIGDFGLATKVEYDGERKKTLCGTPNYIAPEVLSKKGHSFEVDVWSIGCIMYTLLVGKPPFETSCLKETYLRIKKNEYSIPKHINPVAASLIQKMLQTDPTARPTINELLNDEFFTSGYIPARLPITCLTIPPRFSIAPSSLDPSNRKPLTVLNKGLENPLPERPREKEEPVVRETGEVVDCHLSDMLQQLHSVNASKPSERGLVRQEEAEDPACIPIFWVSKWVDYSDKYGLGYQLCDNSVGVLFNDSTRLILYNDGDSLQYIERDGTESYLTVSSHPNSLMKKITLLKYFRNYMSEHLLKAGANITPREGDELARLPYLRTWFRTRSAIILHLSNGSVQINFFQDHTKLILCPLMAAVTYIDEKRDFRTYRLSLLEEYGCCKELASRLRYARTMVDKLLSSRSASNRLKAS
# Sequence of Proto-oncogene tyrosine-protein kinase receptor Ret (Homo sapiens), P07949 [V804L] (P07949 whole entry V804L): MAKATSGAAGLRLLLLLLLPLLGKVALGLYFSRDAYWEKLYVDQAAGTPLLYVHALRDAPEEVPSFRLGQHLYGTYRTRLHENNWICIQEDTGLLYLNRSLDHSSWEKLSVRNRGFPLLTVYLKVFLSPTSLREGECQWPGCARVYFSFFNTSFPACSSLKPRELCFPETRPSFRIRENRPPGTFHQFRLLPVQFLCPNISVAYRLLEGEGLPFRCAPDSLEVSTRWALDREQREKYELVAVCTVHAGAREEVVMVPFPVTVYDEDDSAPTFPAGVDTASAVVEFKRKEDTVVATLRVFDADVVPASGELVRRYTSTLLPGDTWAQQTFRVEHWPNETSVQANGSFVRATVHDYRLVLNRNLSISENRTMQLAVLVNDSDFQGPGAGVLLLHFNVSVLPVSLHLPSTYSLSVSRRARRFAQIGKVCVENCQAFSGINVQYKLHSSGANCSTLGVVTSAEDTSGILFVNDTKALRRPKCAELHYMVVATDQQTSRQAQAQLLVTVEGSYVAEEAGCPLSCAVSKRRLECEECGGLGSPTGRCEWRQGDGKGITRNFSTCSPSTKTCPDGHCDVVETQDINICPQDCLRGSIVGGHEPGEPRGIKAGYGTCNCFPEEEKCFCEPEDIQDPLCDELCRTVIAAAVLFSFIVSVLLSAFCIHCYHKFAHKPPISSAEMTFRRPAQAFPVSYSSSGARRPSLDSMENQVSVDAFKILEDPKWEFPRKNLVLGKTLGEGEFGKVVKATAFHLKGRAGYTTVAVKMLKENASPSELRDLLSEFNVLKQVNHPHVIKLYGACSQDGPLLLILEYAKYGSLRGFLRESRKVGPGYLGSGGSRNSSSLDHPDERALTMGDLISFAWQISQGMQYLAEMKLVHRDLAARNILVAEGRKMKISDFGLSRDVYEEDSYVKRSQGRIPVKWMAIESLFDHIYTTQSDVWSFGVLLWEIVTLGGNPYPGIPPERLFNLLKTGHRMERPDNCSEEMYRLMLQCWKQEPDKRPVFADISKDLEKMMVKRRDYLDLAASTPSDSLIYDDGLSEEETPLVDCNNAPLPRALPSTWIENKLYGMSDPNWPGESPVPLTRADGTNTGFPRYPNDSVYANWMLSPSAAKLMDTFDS
# Sequence of Mitogen-activated protein kinase kinase kinase 20 (Homo sapiens) (Q9NYL2 2-800 limits assumed): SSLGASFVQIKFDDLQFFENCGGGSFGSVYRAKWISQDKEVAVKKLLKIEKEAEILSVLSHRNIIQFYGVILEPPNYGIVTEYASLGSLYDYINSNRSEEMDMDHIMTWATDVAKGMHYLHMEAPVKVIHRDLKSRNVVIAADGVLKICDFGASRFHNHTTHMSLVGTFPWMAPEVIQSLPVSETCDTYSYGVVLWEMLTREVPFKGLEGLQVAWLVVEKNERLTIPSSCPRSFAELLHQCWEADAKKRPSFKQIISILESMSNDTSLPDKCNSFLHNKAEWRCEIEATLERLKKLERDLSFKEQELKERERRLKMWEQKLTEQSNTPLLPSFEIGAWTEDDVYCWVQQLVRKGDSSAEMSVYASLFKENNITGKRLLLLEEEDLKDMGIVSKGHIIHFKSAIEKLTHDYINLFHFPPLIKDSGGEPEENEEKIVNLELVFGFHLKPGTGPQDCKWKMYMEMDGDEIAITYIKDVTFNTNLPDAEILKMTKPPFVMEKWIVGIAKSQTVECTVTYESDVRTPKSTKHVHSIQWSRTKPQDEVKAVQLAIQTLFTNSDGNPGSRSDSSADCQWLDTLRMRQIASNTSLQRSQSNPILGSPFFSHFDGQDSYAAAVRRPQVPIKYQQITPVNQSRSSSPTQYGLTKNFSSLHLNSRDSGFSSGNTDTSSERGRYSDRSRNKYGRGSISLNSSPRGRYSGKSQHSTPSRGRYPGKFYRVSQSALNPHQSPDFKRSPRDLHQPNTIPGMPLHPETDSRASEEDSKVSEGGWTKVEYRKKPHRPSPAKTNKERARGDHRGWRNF
# Sequence of Serine/threonine-protein kinase Chk2 (Homo sapiens) (O96017 whole entry): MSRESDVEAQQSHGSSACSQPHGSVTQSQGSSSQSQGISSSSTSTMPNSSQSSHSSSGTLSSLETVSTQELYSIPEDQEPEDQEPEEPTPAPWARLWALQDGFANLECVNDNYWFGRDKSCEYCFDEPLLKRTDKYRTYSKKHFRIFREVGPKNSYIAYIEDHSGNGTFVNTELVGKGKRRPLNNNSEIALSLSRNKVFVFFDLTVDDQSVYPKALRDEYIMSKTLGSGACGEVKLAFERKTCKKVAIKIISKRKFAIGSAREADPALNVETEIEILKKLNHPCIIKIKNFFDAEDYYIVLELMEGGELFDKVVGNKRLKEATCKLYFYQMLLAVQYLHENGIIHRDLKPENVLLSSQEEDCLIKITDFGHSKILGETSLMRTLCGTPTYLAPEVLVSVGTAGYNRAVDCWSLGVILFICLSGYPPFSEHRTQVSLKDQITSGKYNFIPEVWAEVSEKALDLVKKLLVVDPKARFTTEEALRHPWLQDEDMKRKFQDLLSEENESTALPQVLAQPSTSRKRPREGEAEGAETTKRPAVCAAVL
# Sequence of cAMP-dependent protein kinase catalytic subunit PRKX (Homo sapiens) (P51817 whole entry, the tested form may be a part): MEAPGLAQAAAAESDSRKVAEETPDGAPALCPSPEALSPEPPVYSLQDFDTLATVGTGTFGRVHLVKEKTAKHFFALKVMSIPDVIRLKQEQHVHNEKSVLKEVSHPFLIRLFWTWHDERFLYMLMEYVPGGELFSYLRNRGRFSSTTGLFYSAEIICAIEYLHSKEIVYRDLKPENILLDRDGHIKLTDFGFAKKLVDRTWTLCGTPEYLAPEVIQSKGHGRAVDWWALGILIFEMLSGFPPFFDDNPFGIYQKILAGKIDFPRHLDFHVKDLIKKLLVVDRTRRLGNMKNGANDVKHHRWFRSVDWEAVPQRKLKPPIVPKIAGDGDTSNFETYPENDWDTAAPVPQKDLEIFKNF
structure (smiles),measurement,setting,value
C[C@@H](c1ccccc1)n1nnc2cnc3ccc(-c4cnc5[nH]ccc5c4)cc3c21,Activity,[1],97%
same,Activity,[2],54%
same,Activity,[3],8%
same,Activity,[4],93%
same,Activity,[5],84%
same,IC50,[6],> 10 µM
same,Activity,[7],90%
same,Activity,[8],84%
same,Activity,[9],73%
same,Activity,[10],84%
same,Activity,[11],69%
same,Activity,[12],2%
same,Activity,[13],53%
same,Activity,[14],105%
same,Activity,[15],75%
same,Activity,[16],80%
same,Activity,[17],110%
same,Activity,[18],64%
same,Activity,[19],57%
same,Activity,[20],3%
